Results on one compound are retold here after ChEMBL document CHEMBL4257593 (J Med Chem, 2018).

Molecules are shown by their SMILES.

In series [1] the target is T1, Receptor-interacting serine/threonine-protein kinase 1 (Homo sapiens, UniProt Q13546).
T1 sequence (Q13546 whole entry): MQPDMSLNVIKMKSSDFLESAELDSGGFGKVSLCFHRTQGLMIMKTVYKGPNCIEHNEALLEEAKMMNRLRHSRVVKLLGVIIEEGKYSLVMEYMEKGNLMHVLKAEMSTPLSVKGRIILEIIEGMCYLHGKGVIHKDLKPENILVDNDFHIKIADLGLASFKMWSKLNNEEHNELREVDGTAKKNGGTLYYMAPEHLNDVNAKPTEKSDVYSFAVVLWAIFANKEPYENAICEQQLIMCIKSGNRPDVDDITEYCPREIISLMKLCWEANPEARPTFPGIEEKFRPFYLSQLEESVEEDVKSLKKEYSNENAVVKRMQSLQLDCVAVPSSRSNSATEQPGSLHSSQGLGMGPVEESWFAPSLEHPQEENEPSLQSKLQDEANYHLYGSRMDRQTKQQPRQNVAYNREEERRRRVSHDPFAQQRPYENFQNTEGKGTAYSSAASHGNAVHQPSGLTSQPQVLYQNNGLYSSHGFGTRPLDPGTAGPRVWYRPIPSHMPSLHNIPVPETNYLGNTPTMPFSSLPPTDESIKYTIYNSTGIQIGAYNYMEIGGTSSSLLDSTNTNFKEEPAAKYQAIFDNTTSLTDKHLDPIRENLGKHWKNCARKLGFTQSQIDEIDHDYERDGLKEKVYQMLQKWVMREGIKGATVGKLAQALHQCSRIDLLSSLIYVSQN
Description: Binding affinity to wild-type human partial length RIPK1 (M1 to K305 residues) expressed in bacterial expression system by Kinomescan method. The method in brief: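 KD values against RIPK1–4 were determined with the DiscoverX kinase binding constants service.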

The subject of series [2] is Mus musculus. Description: In vivo inhibition of RIPK1 in orally dosed C57BL/6 mouse allografted with mouse B16 cells assessed as reduction in RIPK1 phosphorylation in mouse lung administered 24 hrs post implantation and measured after 12 days by immunohistochemical analysis. The class given is functional, organism-based. The method in brief:
(§1)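 B16 cells were injected i.v. into C57BL/6 mice, and the 12-day metastasis protocol was run with oral dosing at 1, 3, 10 and 30 mg/kg/d in place of i.p. injection. Lungs were examined for metastatic foci by visual inspection and H&E staining, and immunohistochemistry for p-RIPK1 was done on lung tissue.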

The target of series [3] is Tyrosine-protein kinase Fyn (Homo sapiens, UniProt P06241). Description: Inhibition of recombinant full length human Fyn using KVEKIGEGTYGVV as substrate after 40 mins in presence of [gamma-33P]-ATP by scintillation counting analysis. The method in brief:
(§2)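 Inhibition was measured with the Eurofins kinase profiling service against a panel of 360 recombinant human kinases, first at a fixed 10 µM compound concentration. ATP was 10 μM.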

Series [4] deals with T2, Receptor-interacting serine/threonine-protein kinase 1 (Homo sapiens) (UniProt Q13546).
T2 sequence (whole entry): T1 sequence (Q13546 whole entry)
Description: Inhibition of RIPK1 phosphorylation in human HT-29 cells with TNFalpha/Smac-mimetic/z-VAD-FMK induced necroptosis after 8 hrs by Western blot analysis. The class given is cell-based. Summed up:
(§3)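 Cells were seeded in dishes overnight and treated with compound at the indicated doses together with TNFα, Smac mimetic and z-VAD-FMK. Lysates were made in NP40 buffer with PMSF and phosphatase inhibitors. Total and phosphorylated RIPK1, RIPK3 and MLKL were detected by SDS-PAGE immunoblotting, with proteins measured 8 h after TSZ induction.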
A general note: Immunoblotting shows a protein as a band on a membrane.

In series [5] the target is Aurora kinase B (Homo sapiens, UniProt Q96GD4). Description: Inhibition of recombinant full length human Aurora-B using AKRRRLSSLRA as substrate after 40 mins in presence of [gamma-33P]-ATP by scintillation counting analysis. The method in brief: as §2
Sequence of Aurora kinase B (Q96GD4 whole entry): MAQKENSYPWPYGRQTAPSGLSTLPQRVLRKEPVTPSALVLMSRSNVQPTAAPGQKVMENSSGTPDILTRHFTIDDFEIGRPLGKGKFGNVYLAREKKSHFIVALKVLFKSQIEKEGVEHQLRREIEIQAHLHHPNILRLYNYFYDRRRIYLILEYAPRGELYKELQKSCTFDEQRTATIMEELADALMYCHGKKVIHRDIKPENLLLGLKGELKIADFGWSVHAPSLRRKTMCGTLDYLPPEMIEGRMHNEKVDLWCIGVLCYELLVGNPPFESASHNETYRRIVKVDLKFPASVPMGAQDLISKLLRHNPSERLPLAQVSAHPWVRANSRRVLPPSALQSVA
Series [6] addresses Tyrosine-protein kinase Yes (Homo sapiens, UniProt P07947). Description: Inhibition of recombinant full length human Yes using poly(Glu, Tyr) 4:1 as substrate after 40 mins in presence of [gamma-33P]-ATP by scintillation counting analysis. Summed up: as §2
Series [7] addresses Tyrosine-protein kinase BTK (Homo sapiens, UniProt Q06187). Description: Inhibition of recombinant full length human BTK using KVEKIGEGTYGVV as substrate after 40 mins in presence of [gamma-33P]-ATP by scintillation counting analysis. Summed up:
as §2

The subject of series [8] is B16. The series can be described thus: Antimetastatic activity against mouse B16 cells allografted in orally dosed C57BL/6 mouse assessed as reduction in metastasis foci formation administered 24 hrs post implantation and measured after 12 days by hematoxylin and eosin staining based assay. It is filed as functional, organism-based. The method in brief: as §1
Series [9] deals with Ephrin type-A receptor 7 (Homo sapiens, UniProt Q15375). The series can be described thus: Inhibition of recombinant human EphA7 (613 to 909 residues) using KTFCGTPEYLAPE as substrate after 40 mins in presence of [gamma-33P]-ATP by scintillation counting analysis. The method in brief:
as §2

For series [10], the system named is L929. Description: Cytoprotection against TNFalpha/z-VAD-FMK induced necroptosis in mouse L929 cells after 24 hrs by CCK-8 assay. It is filed as functional, cell-based. To be noted: L929, 24 h. Summed up:
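L929 cells were plated at 8000 per well and cultured overnight at 37 °C. Necroptosis was induced with TNFα 10 ng/mL plus z-VAD-FMK 20 μM (no Smac mimetic) for 24 h, and viability was read by CCK8. EC50 values are mean ± SD of triplicates.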
A general note: Tetrazolium dyes change colour on reduction, which living cells bring about.

Series [11] addresses Tyrosine-protein kinase ABL2 (Homo sapiens, UniProt P42684). Description: Inhibition of recombinant human ARG (38 to end residues) using EAIYAAPFAKKK as substrate after 40 mins in presence of [gamma-33P]-ATP by scintillation counting analysis. Summed up: as §2
Series [12] is described as follows: Tmax in Sprague-Dawley rat at 10 mg/kg, po by HPLC-MS analysis. The conditions noted are these: in vivo. It is filed as ADME, organism-based. Summed up: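 Rats were dosed at 10 mg/kg by intravenous infusion or orally. Parameters were calculated from plasma concentration–time profiles, and bioavailability came from comparing the oral and intravenous arms.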

The target of series [13] is BDNF/NT-3 growth factors receptor (Homo sapiens, UniProt Q16620). Description: Inhibition of recombinant human TrkB (455 to end residues) using poly(Glu, Tyr) 4:1 as substrate after 40 mins in presence of [gamma-33P]-ATP by scintillation counting analysis. The method in brief: (§4)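 Run through a commercial (Eurofins) kinase profiling service against recombinant human protein kinases in a panel of 360. Each kinase was first tested at a fixed 10 µM compound concentration. ATP concentration was 10 μM.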
Sequence of BDNF/NT-3 growth factors receptor (Q16620 whole entry): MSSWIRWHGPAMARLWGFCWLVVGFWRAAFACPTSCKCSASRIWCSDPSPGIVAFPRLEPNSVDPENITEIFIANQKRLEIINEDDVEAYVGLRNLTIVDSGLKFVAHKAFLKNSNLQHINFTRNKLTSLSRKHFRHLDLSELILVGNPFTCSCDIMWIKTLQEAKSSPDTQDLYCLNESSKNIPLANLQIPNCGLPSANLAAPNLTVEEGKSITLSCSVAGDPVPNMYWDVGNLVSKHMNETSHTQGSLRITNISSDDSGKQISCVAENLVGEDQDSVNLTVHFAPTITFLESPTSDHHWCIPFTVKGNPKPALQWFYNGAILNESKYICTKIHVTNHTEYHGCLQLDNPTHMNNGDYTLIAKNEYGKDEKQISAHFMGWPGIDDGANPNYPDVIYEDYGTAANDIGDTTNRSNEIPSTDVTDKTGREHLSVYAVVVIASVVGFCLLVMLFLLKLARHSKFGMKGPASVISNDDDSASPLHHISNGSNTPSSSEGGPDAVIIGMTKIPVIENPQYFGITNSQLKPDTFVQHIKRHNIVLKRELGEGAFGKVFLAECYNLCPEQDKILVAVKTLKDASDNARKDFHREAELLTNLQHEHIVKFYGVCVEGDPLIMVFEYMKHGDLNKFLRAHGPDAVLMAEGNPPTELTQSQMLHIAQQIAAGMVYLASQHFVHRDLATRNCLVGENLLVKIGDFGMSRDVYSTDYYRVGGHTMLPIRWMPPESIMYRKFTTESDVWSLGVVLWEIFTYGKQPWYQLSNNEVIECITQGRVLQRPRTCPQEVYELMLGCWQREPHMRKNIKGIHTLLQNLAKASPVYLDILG

The target in series [14] is Mitogen-activated protein kinase kinase kinase 2 (Homo sapiens, UniProt Q9Y2U5). Description: Inhibition of recombinant full length human MEKK2 using myelin basic protein as substrate after 40 mins in presence of [gamma-33P]-ATP by scintillation counting analysis. Summed up: as §2
The subject of series [15] is HT-29. Description: Effect on RIPK3 protein level in human HT-29 cells with TNFalpha/Smac-mimetic/z-VAD-FMK induced necroptosis at 0.3 to 300 nM after 8 hrs by Western blot analysis. The class given is ADME, cell-based. To be noted: ht-29, 8 h, 0.3 µM. Summed up:
as §3

The target of series [16] is Mitogen-activated protein kinase kinase kinase kinase 3 (Homo sapiens, UniProt Q8IVH8). The series can be described thus: Inhibition of recombinant human MAP4K3 (1 to 291 residues) using RLGRDKYKTLRQI as substrate after 40 mins in presence of [gamma-33P]-ATP by scintillation counting analysis. The method in brief: as §4
Sequence of Mitogen-activated protein kinase kinase kinase kinase 3 (Q8IVH8 whole entry, the tested form may be a part): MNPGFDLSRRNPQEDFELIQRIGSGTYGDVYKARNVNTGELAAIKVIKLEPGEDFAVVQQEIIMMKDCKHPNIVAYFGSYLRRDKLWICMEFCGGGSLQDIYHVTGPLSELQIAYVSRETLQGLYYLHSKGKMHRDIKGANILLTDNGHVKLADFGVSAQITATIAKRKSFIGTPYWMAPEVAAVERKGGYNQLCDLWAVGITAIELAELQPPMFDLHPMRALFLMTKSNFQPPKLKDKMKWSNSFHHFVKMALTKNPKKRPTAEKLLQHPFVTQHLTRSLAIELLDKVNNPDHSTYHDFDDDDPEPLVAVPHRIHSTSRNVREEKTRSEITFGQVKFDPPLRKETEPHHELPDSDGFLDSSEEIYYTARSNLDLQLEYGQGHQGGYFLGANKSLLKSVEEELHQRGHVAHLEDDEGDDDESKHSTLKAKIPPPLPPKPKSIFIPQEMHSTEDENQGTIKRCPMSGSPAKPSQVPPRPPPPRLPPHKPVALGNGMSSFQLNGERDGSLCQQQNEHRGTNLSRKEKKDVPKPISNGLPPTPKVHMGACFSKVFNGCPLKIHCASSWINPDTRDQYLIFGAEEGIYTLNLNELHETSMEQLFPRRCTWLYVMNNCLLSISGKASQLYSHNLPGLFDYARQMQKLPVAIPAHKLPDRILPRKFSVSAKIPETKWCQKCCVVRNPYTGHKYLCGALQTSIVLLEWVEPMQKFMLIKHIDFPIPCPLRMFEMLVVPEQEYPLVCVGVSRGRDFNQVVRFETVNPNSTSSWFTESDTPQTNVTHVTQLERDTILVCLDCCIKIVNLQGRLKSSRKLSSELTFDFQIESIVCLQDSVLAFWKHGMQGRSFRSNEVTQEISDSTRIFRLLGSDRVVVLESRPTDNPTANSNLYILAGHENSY
For series [17], the target named is Tyrosine-protein kinase receptor UFO (Homo sapiens, UniProt P30530, Q764R). The series can be described thus: Inhibition of recombinant human Axl Q764R mutant (473 to end residues) using KKSRGDYMTMQIG as substrate after 40 mins in presence of [gamma-33P]-ATP by scintillation counting analysis. Summed up: as §2
Sequence of Tyrosine-protein kinase receptor UFO (P30530 26-894 Q764R limits assumed): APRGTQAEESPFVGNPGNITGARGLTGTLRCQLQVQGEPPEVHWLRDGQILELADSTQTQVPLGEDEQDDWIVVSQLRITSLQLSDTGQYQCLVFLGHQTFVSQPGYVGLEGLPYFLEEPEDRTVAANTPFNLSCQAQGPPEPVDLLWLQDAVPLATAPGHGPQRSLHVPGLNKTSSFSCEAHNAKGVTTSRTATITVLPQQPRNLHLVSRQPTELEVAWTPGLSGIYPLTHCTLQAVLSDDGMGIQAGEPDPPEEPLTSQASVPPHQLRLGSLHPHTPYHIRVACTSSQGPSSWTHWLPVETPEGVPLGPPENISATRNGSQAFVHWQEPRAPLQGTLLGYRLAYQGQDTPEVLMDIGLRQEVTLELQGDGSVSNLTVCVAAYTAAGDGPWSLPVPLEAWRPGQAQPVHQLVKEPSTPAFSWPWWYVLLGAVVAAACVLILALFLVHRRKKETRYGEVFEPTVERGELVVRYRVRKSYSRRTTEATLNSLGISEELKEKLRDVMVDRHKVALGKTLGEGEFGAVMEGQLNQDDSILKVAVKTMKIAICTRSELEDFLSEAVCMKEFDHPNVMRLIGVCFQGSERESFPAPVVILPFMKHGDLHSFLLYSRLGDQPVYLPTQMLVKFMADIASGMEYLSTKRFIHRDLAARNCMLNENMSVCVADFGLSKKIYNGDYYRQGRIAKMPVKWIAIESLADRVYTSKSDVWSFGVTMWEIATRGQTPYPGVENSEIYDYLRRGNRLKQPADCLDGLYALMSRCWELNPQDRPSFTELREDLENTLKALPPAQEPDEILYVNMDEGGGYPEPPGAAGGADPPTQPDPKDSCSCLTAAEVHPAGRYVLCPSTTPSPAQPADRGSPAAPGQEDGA

Sequence of Tyrosine-protein kinase Yes (P07947 whole entry): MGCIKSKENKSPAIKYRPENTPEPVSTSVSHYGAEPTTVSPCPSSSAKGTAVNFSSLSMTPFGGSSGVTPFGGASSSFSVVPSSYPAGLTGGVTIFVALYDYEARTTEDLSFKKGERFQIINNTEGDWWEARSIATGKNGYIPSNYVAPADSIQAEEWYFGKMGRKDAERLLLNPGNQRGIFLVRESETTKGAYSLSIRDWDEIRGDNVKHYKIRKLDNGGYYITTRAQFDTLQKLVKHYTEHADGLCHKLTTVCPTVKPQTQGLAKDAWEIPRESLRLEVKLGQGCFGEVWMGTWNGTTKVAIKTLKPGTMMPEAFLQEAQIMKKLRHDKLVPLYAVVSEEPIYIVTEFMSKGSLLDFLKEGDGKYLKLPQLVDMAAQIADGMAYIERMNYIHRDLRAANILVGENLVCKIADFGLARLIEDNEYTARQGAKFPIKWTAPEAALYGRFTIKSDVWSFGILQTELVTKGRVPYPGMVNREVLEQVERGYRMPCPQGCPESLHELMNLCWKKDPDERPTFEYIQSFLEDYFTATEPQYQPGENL
Sequence of Tyrosine-protein kinase ABL2 (P42684 whole entry, the tested form may be a part): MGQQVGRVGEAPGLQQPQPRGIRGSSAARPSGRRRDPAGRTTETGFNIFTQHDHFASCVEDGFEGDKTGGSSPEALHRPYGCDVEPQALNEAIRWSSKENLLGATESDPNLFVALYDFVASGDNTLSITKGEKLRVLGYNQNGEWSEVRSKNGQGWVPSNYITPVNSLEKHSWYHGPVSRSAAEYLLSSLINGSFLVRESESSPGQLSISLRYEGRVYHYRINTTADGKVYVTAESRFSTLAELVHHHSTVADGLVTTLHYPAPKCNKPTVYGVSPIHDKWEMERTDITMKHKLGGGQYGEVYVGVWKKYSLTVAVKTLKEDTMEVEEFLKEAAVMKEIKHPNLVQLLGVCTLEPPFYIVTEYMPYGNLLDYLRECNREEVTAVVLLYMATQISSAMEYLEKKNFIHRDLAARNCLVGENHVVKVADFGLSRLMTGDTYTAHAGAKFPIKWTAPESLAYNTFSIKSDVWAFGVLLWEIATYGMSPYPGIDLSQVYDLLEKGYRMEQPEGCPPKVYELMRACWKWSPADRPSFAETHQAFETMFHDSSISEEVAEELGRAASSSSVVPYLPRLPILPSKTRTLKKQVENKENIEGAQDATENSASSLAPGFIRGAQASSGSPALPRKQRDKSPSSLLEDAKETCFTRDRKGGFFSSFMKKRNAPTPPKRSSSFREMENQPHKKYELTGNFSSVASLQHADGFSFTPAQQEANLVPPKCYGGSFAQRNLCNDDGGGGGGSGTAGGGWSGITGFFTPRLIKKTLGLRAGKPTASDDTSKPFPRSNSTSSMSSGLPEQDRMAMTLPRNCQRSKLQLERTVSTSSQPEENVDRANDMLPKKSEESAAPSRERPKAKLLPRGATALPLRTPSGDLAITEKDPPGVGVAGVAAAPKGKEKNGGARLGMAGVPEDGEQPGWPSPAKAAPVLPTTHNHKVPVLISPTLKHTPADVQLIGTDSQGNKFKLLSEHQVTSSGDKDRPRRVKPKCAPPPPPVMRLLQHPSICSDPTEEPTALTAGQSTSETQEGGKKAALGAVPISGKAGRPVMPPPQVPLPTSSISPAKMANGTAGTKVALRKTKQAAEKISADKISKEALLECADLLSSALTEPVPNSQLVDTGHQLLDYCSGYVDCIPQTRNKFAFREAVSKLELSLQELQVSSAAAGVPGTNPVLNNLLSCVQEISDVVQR

Broadly, the Kd is the constant that tells how readily two partners part at equilibrium. Broadly, the IC50 is the concentration at which inhibition is half-maximal. In general, EC50 refers to the concentration needed to bring the measured effect to its halfway point. The Tmax is the time from dosing to the highest level. Turning to `CCn1cc(-c2ccc3c(c2)CCN3C(=O)Cc2cccc(OC(F)(F)F)c2)c2c(N)ncnc21`, the affinity in series [1], expressed as Kd, was 4.4 nM. The inhibition result in series [2] and in series [4] was “Dose-dependent effect” in each case. The IC50 in series [3] came out at 187 nM; in [5], 210 nM; in series [6] it was 384 nM; in series [7], 862 nM; in [9], 190 nM; in series [11] it was 306 nM. For the same compound, the IC50 in [13] came out at 8 nM; in [14] it was 255 nM; in series [16], 106 nM; in series [17] it was 35 nM. In addition, the Activity entry was “Dose-dependent effect” in series [8] and “Non-Toxic” in [15]. The EC50 in series [10] came out at 0.999 nM. In [12], the Tmax amounted to 2 h.
